Experimental data: ChEMBL document CHEMBL1129267, “Aryl 1-but-3-ynyl-4-phenyl-1,2,3,6-tetrahydropyridines as potential antipsychotic agents: synthesis and structure-activity relationships” (J Med Chem, 1996)

Experiments:
[1] = target: T1, 5-hydroxytryptamine receptor 1A (Rattus norvegicus, UniProt P19327); experiment: Binding affinity against serotonin 5-hydroxytryptamine 1A receptor using radioligand [3H]8-OH-DPAT binding assay
T1 sequence (P19327 whole entry): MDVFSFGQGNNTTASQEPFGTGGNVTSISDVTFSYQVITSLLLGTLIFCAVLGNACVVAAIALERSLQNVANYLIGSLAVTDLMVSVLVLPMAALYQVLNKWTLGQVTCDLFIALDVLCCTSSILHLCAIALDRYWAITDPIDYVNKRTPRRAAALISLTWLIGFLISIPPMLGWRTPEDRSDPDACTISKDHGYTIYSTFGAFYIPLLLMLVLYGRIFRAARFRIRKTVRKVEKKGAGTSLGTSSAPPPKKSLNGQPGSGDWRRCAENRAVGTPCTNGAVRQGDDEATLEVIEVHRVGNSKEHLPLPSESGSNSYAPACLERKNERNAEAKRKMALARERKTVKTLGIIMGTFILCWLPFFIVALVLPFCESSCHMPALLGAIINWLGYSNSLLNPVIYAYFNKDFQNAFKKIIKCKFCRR
In short: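 Rat hippocampal membranes labelled with [³H]-8-OH-DPAT (0.4 nM final); nonspecific binding with 8-OH-DPAT (1 µM).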

[2] = target: D(2) dopamine receptor (Homo sapiens, UniProt P14416); experiment: […] Dopamine receptor D2 mitogenesis measured as [3H]thymidine incorporation in CHO p-5 cells expressing human D2 receptors
Chain of D(2) dopamine receptor (Homo sapiens, UniProt P14416) (P14416 whole entry): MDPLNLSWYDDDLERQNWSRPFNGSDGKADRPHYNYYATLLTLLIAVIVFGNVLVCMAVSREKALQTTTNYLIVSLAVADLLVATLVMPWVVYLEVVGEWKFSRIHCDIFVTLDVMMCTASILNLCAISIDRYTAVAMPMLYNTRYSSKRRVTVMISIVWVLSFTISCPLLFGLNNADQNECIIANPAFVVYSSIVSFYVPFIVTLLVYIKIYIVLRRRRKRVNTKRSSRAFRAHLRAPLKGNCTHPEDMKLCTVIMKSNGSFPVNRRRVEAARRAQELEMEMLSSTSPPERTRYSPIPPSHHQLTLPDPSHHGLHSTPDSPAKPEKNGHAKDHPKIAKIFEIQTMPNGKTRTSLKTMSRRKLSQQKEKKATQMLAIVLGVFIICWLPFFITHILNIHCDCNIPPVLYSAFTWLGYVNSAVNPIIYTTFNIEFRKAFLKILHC
In short: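 CHO p-5 cells transfected with human D2L are grown 2 days at 37 °C in medium with 10% calf serum, rinsed, and switched to serum-free medium plus compound in water. After 16-17 h, [³H]thymidine (1 µCi/well) is added for 4 h; cells are harvested onto filters and counted.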

[3] = target: T2, D(2) dopamine receptor (Rattus norvegicus, UniProt P61169); experiment: Binding affinity against Dopamine receptor D2 in CHO-K1 cells using radioligand [3H]NPA binding assay; type: cell-based
T2 sequence (P61169 whole entry): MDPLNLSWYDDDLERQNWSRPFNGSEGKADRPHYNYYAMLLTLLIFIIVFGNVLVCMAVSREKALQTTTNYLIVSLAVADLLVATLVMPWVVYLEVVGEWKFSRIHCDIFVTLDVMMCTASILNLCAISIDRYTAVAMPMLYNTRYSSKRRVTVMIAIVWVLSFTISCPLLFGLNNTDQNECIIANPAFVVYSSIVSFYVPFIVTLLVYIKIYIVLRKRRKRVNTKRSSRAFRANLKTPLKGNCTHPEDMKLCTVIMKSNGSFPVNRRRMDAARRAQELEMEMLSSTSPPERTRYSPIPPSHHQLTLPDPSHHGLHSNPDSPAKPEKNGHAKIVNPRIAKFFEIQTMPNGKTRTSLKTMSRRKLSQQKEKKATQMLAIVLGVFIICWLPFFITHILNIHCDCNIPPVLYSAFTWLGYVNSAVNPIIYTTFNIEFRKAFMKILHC

[4] = target: D(3) dopamine receptor (Homo sapiens, UniProt P35462); experiment: Binding affinity against human Dopamine receptor D3 in CHO-K1 cells using [3H]spiperone as radioligand; type: cell-based
Chain of D(3) dopamine receptor (P35462 whole entry): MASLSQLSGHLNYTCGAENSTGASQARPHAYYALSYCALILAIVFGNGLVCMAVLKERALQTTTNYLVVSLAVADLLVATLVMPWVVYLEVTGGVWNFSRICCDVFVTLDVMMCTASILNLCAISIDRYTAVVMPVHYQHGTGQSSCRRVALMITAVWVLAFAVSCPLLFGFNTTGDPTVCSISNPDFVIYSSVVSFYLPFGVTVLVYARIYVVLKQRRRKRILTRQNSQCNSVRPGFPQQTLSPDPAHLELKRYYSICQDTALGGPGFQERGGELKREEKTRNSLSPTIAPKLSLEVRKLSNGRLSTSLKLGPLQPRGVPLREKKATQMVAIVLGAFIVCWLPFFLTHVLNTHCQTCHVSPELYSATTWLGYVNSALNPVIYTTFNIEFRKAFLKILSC

[5] = target: T3, Adrenergic receptor alpha-1 (Rattus norvegicus, UniProt P15823+P23944+P43140); experiment: Binding affinity against Alpha-1 adrenergic receptor using radioligand [3H]prazosin binding assay.; type: protein assay
T3 sequence (P15823 whole entry): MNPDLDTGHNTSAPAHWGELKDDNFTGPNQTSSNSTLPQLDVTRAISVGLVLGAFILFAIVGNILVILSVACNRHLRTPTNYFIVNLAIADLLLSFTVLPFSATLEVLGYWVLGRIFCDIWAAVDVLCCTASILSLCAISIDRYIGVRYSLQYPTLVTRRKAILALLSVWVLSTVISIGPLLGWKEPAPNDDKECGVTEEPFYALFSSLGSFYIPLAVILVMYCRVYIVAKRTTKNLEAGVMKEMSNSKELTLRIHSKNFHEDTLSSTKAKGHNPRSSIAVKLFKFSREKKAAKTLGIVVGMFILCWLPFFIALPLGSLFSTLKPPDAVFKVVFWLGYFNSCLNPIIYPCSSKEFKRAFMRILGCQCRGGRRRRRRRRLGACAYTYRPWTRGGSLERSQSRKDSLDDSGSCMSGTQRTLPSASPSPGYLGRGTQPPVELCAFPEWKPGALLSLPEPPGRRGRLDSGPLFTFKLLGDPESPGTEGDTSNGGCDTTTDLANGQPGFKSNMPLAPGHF
T3 sequence (P23944 whole entry): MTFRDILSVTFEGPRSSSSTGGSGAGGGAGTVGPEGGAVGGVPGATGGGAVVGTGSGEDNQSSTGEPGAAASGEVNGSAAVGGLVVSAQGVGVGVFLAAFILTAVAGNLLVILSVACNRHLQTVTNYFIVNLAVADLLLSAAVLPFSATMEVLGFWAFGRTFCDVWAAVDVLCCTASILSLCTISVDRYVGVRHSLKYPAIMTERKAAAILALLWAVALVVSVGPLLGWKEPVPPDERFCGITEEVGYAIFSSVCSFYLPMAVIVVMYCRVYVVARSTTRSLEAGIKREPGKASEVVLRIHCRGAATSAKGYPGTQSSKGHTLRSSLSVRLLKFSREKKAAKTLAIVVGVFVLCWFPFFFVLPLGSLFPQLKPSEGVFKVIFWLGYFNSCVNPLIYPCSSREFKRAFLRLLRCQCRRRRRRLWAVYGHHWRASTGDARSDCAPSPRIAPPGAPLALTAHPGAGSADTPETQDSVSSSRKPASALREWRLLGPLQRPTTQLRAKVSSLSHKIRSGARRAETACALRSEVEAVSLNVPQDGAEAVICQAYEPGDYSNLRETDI
T3 sequence (P43140 whole entry): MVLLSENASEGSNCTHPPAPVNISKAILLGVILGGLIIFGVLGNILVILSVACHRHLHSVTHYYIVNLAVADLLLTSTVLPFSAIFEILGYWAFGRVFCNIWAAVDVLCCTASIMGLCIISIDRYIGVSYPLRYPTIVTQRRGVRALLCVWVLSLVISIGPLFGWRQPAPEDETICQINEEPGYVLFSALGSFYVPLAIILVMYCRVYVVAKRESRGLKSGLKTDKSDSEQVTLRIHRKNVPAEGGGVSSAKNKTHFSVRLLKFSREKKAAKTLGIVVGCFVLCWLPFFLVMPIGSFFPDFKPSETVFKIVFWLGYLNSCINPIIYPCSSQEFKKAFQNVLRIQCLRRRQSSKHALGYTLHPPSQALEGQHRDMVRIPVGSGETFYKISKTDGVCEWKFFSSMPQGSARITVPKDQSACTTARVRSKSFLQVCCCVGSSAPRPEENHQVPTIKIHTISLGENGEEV
In short: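 Inhibition of [³H]prazosin (0.1 nM final) binding in rat cortex membranes; phentolamine (10 µM final) defines nonspecific binding.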

[6] = target: T2, D(2) dopamine receptor; experiment: Binding affinity at Dopamine receptor D2 in rat striatal membrane by [3H]spiperone displacement.; type: cell membranes, Striatum
In short: (§1)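 Rat striatal membranes; [³H]spiperone 0.2 nM final; nonspecific binding defined with (+)-butaclamol 1.0 µM final. Four to six concentrations, each run in triplicate; Ki obtained by nonlinear regression analysis.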

[7] = target: T4, D(4) dopamine receptor (Homo sapiens, UniProt P21917); experiment: Binding affinity against human Dopamine receptor D4 in CHO-K1 cells using [3H]spiperone as radioligand; type: cell-based
T4 sequence (P21917 whole entry): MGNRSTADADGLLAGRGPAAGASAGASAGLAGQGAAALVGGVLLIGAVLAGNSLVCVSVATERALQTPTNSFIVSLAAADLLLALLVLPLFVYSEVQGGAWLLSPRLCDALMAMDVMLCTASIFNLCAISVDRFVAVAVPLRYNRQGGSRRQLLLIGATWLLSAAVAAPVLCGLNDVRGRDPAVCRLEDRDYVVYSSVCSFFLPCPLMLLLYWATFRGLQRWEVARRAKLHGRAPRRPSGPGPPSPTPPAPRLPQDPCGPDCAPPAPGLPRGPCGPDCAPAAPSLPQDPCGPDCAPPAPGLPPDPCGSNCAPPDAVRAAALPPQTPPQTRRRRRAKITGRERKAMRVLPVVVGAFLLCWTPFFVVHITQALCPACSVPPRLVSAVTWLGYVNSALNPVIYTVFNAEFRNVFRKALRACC
In short: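 Human D4.2 receptor expressed in CHO K1 cells; [³H]spiperone 0.2 nM final; nonspecific binding defined with haloperidol 1.0 µM final.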

[8] = tested on: Rattus norvegicus; experiment: In vivo inhibition of locomotor activity in the rat following p.o. administration.; type: functional; details: po
[9] = tested on: Monkey; experiment: Compound was tested for inhibition of conditioned avoidance after administering perorally(po) in squirrel monkeys; type: functional; details: Cebidae, in Saimiri
[10] = target: D(1A) dopamine receptor (Rattus norvegicus, UniProt P18901); type: cell membranes, Brain, Membrane
Chain of D(1A) dopamine receptor (P18901 whole entry): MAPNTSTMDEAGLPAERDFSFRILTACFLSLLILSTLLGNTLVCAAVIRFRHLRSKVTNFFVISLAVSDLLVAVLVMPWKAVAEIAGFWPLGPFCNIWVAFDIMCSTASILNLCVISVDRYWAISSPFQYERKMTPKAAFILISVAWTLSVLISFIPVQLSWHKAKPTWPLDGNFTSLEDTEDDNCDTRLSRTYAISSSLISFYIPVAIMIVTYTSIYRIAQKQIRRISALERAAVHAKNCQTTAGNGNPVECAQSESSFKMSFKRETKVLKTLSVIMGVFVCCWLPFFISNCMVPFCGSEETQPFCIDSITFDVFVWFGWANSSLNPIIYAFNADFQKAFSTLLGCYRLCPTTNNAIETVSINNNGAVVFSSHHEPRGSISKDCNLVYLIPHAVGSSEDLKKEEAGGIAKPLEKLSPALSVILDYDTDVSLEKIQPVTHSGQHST

[11] = tested on: Rattus norvegicus; experiment: Percent decrease of the firing rate of rat substantia nigra DA neurons at a dose of 2.5 mg/kg ip; type: functional; details: route intraperitoneal
[12] = tested on: Mus musculus; experiment: (§2) Compound was tested for the inhibition of locomotor activity (LMA)by administering Intraperitoneally in mouse.; type: functional; details: ip
[13] = tested on: Mus musculus; experiment: as §2; type: functional; details: ip; remark: listed apart in the source
In short: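 Mice dosed ip, then tested immediately for 1 h in darkened cylindrical photobeam chambers. Percent inhibition of locomotor activity relative to vehicle-treated animals; ED50 derived from three to six doses, n = 6-18 animals/dose.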

[14] = target: T2, D(2) dopamine receptor; experiment: Compound was evaluated for their affinity against dopamine receptor D2 by displacing [3H]-spiperone in rat striatal membrane; type: cell membranes, Striatum; in short: as §1
[15] = tested on: Rattus norvegicus; experiment: Percent reversal of the increase on DOPA levels in the striatum of GBL-treated rats at a dose of 10 mg/kg ip; type: functional; details: route intraperitoneal

In the case of `Nc1ccc(C#CCCN2CC=C(c3ccccc3)CC2)nc1`, the Ki [1] is reported as 69 nM, the EC50 [2] is reported as 1.3 nM and the Ki [3] is reported as 1.9 nM. It also gave a Ki [4] of 2.6 nM, a Ki [5] of 57.5 nM and a Ki [6] of 63 nM. It also gave a Ki [7] of 371 nM, an ED50 [8] of 1.7 mg/kg and an ED50 [9] of 0.43 mg/kg. It also gave a Ki [10] greater than 10000 nM and a Decrease [11] of 100%.

For `C(#Cc1cnc2ccccc2c1)CCCN1CC=C(c2ccccc2)CC1`, the ED50 [8] was 18.6 mg/kg.

In the case of `C(#Cc1cnc2ccccc2c1)CCN1CC=C(c2ccccc2)CC1`, the Ki [6] is reported as 30 nM.

`Nc1ccc(C#CCCN2CC=C(c3ccccc3)CC2)cn1` was tested, and the Ki [1] was 632 nM, the ED50 [12] was 0.06 mg/kg and the EC50 [2] was 0.5 nM. The Ki [3] was 19 nM, the Ki [4] was 7 nM and the Ki [6] was 33 nM. It also gave a Ki [7] of 278 nM, an ED50 [8] of 2.5 mg/kg and an ED50 [9] of 2.8 mg/kg. It also gave a Ki [10] greater than 10000 nM and a Decrease [11] of 63%.

For `COc1ccc(C#CCCN2CC=C(c3ccccc3)CC2)cc1`, the ED50 [12] was 3.3 mg/kg, the Ki [6] was 327 nM and the ED50 [8] was greater than 30 mg/kg.

For `C(#Cc1ccc2c(c1)OCCO2)CCN1CC=C(c2ccccc2)CC1`, the ED50 [12] was 2.2 mg/kg, the Ki [6] was 127 nM and the ED50 [8] was greater than 30 mg/kg.

Work on `C(#Cc1cnc2ccccc2c1)CN1CC=C(c2ccccc2)CC1` yielded an ED50 [13] greater than 30 mg/kg and a Ki [6] greater than 10000 nM.

`C(#Cc1cncc2ccccc12)CCN1CC=C(c2ccccc2)CC1` gave a Ki [6] of 73 nM and an ED50 [8] of 3.8 mg/kg.

`C(#Cc1cccnc1)CCCN1CC=C(c2ccccc2)CC1` showed a Ki [6] of 56 nM and an ED50 [8] of 4.3 mg/kg.

Compound `Nc1ccccc1C#CCCN1CC=C(c2ccccc2)CC1` has an ED50 [13] of 1.6 mg/kg, a Ki [14] of 183 nM and an ED50 [8] of 23.9 mg/kg.

Work on `C(#Cc1cccnc1)CCN1CCN(c2ncccn2)CC1` yielded an ED50 [12] greater than 30 mg/kg and a Ki [6] greater than 10000 nM.

Compound `Oc1ccc2[nH]cc(CCCCN3CC=C(c4ccccc4)CC3)c2c1` [ROXINDOLE] has an ED50 [12] of 0.2 mg/kg, a Ki [4] of 0.4 nM and a Ki [6] of 9.1 nM. It also gave a Ki [7] of 24 nM, an ED50 [8] of 12.8 mg/kg and a Decrease [11] of 100%. The Decrease [15] was 64%.
